pEC50, pIC50, pKi: −log10 of the molar value.
Key:
TGF-beta receptor type-1 [1] = target: T1, TGF-beta receptor type-1 (Homo sapiens, UniProt P36897); test: Binding affinity to human TGFBR1
T1 sequence (P36897 whole entry): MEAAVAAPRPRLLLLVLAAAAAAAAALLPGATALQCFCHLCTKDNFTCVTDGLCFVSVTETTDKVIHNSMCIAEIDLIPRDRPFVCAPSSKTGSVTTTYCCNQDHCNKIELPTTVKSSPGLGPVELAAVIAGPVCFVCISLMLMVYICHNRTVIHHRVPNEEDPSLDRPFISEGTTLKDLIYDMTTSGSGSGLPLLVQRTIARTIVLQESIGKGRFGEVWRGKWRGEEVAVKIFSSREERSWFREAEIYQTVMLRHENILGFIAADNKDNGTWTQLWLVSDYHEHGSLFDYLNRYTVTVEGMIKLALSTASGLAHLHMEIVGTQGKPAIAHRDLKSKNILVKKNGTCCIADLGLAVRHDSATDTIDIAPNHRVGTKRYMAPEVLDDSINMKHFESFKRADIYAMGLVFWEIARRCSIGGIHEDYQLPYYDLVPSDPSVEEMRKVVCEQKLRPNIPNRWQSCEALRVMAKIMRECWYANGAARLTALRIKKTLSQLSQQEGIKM

TGF-beta receptor type-1 [2] = target: T1, TGF-beta receptor type-1; test: Inhibition of TGFBR1 transfected in human HepG2 cells after 24 hrs by plasminogen activator inhibitor-luciferase reporter gene assay; assay type: cell-based
[3] = target: Mitogen-activated protein kinase 14 (Homo sapiens, UniProt Q16539); test: Inhibition of p38alpha
[4] = Half life in iv dosed Sprague-Dawley rat; assay type: ADME, organism-based; settings: in vivo
How it was run: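 Half-life was measured in fasted male Sprague–Dawley rats and is the mean of 4 iv experiments. Depending on the compound, the vehicle was 20% captisol or NMP/H₂O (1/1).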

[5] = Bioavailability in iv and po dosed Sprague-Dawley rat; assay type: ADME, organism-based; settings: in vivo
How it was run: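 Fasted male Sprague–Dawley rats were dosed iv and po. […] Depending on the compound, the vehicle was 20% captisol or NMP/H₂O (1/1).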

Chain of Mitogen-activated protein kinase 14 (Q16539 whole entry): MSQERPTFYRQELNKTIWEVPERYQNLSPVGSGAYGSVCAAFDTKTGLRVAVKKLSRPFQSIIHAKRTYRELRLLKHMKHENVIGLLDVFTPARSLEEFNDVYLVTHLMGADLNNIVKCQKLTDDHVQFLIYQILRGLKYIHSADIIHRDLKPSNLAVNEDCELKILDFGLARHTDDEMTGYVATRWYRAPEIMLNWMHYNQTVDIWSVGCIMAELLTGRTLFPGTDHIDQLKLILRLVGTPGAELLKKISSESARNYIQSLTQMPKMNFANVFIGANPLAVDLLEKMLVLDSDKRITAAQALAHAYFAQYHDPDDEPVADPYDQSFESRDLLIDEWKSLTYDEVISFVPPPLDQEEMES

SMILES | pKi (TGF-beta receptor type-1 [1]) | pEC50 (TGF-beta receptor type-1 [2]) | pEC50 [3] | pIC50 (TGF-beta receptor type-1 [2]) | pIC50 [3] | half-life [4] [h] | bioavailability [5] [%]
Cc1nc(-c2nc(N3CCCCC3)[nH]c2-c2ccc3ncnn3c2)ccc1F | 7.27 | – | – | – | – | – | –
Cc1nc(-c2nc(N)[nH]c2-c2ccc3nccnc3c2)ccc1F | 9.15 | – | – | 7.47 | 4.90 | 0.6 | 28
CC(=O)Nc1nc(-c2cccc(C)n2)c(-c2ccc3ncnn3c2)[nH]1 | 8.53 | 6.78 | 4.24 | – | – | 7.1 | 100
CC(=O)Nc1nc(-c2ccc(F)c(C)n2)c(-c2ccc3ncnn3c2)[nH]1 | 8.68 | 6.95 | 4.55 | – | – | – | –
CC(=O)Nc1nc(-c2ccc(F)c(C)n2)c(-c2ccc3nccnc3c2)[nH]1 | – | 6.74 | 4.83 | – | – | 7.8 | 66
Cc1nc(-c2nc(N3CCN(S(C)(=O)=O)CC3)[nH]c2-c2ccc3ncnn3c2)ccc1F | 8.52 | 6.38 | 4.39 | – | – | – | –
CC(=O)N1CCN(c2nc(-c3ccc(F)c(C)n3)c(-c3ccc4ncnn4c3)[nH]2)CC1 | 7.82 | 5.91 | 4.85 | – | – | – | –

Now from value to compound, other results behind:

pKi (TGF-beta receptor type-1 [1]) | pEC50 (TGF-beta receptor type-1 [2]) | pEC50 [3] | SMILES | pIC50 (TGF-beta receptor type-1 [2]) | pIC50 [3] | half-life [4] [h] | bioavailability [5] [%]
8.06 | 6.81 | 4.87 | CCC(=O)Nc1nc(-c2ccc(F)c(C)n2)c(-c2ccc3nccnc3c2)[nH]1 | – | – | – | –
7.82 | 6.29 | 4.33 | Cc1nc(-c2nc(N3CCOCC3)[nH]c2-c2ccc3ncnn3c2)ccc1F | – | – | 0.4 | 25
7.79 | 6.46 | 4.96 | Cc1nc(-c2nc(N3CCN(C)CC3)[nH]c2-c2ccc3ncnn3c2)ccc1F | – | – | – | –
7.72 | 6.83 | 4.83 | COCCC(=O)Nc1nc(-c2ccc(F)c(C)n2)c(-c2ccc3nccnc3c2)[nH]1 | – | – | 13.2 | 41
9.48 | 7.10 | 4.66 | Cc1cccc(-c2nc(N)sc2-c2ccc3nccnc3c2)n1 | – | – | 7.4 | 87
< 4.55 | – | – | Cc1nc(-c2nc(NC(=O)C(C)C)[nH]c2-c2ccc3nccnc3c2)ccc1F | – | – | – | –
8.14 | 7.21 | 4.82 | COCC(=O)Nc1nc(-c2ccc(F)c(C)n2)c(-c2ccc3nccnc3c2)[nH]1 | – | – | – | –

From ChEMBL document CHEMBL1143371, “2-Aminoimidazoles inhibitors of TGF-beta receptor 1” (Bioorg Med Chem Lett, 2009)
